Source: ChEMBL document CHEMBL2057109, “Synthesis, biological evaluation, and molecular docking studies of 2,5-substituted-1,4-benzoquinone as novel urease inhibitors” (Bioorg Med Chem, 2012)
Calls of active or inactive are those of the source. No cut-off for these calls is given here.

The compounds below were run against Urease subunit alpha/Urease subunit beta (Helicobacter pylori (strain ATCC 700392 / 26695) (Campylobacterpylori)) (UniProt P69996+P14916) (assay: Inhibition of Helicobacter pylori urease assessed as ammonia production at 100 uM preincubated for 3 hrs measured by indophenol method).
Urease subunit alpha/Urease subunit beta (Helicobacter pylori (strain ATCC 700392 / 26695) (Campylobacterpylori)), sequence (P14916 whole entry, looked up): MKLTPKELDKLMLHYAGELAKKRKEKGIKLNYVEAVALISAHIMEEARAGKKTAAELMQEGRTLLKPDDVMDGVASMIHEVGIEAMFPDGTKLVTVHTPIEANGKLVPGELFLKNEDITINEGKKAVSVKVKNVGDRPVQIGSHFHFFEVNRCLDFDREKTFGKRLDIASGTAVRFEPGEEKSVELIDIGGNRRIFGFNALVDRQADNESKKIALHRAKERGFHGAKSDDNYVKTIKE
Urease subunit alpha/Urease subunit beta (Helicobacter pylori (strain ATCC 700392 / 26695) (Campylobacterpylori)), sequence (P69996 whole entry, looked up): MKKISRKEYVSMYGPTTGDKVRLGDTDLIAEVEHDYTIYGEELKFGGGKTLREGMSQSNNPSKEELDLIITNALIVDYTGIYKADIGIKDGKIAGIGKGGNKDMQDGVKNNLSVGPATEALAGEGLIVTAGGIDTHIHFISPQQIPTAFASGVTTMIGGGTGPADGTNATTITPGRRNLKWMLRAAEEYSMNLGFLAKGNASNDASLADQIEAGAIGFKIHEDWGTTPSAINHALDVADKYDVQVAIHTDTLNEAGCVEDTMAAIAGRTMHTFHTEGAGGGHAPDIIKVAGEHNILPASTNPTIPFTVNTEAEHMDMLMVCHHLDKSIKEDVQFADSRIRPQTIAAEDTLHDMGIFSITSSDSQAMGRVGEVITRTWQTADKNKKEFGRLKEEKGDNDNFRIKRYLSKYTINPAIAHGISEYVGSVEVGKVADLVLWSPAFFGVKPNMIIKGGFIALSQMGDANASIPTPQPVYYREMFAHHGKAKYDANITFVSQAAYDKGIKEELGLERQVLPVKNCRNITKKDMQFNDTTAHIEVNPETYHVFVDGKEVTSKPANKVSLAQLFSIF

SMILES | inhibition
O=C1C=C(NC2CCCC2)C(=O)C=C1NC1CCCC1 | 68.8%
O=C1C=C(NC2CC2)C(=O)C=C1NC1CC1 | inactive
O=C1C=C(NCCN2CCOCC2)C(=O)C=C1NCCN1CCOCC1 | 81.6%
O=C1C=C(NCCNc2ccccc2)C(=O)C=C1NCCNc1ccccc1 | inactive
O=C1C=C(NC2CCCCC2)C(=O)C=C1NC1CCCCC1 | 62.7%
CC(=O)NO [ACETOHYDROXAMIC ACID] | 85.2%
CC(C)NC1=CC(=O)C(NC(C)C)=CC1=O | inactive

These compounds were tested against Urease subunit alpha/Urease subunit beta (Helicobacter pylori (strain ATCC 700392 / 26695) (Campylobacterpylori), UniProt P69996) (assay: Inhibition of Helicobacter pylori urease assessed as ammonia production preincubated for 3 hrs measured by indophenol method).
Method in brief: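 Enzyme came from H. pylori broth cultures (2.0 × 10⁸ CFU/mL), which were pelleted at 5000 g and 4 °C, washed twice in PBS at pH 7.4, and stored at −80 °C. Urease and test compound were pre-incubated for 3 h at room temperature. Ammonia production was then quantified by the Weatherburn indophenol method.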

Urease subunit alpha/Urease subunit beta, sequence (P69996 whole entry): as the sequence (P69996 whole entry, looked up) above
Urease subunit alpha/Urease subunit beta, sequence (P14916 whole entry, further chain): as the sequence (P14916 whole entry, looked up) above

SMILES | IC50 [µM]
O=C1C=C(NC2CCCC2)C(=O)C=C1NC1CCCC1 | 35.4
O=C1C=C(NCCN2CCOCC2)C(=O)C=C1NCCN1CCOCC1 | 27.3
O=C1C=C(NC2CCCCC2)C(=O)C=C1NC1CCCCC1 | 41.5
CC(=O)NO [ACETOHYDROXAMIC ACID] | 46.3
